Screening results: PubChem BioAssay, The Scripps Research Institute Molecular Screening Center
OX1R antag-1 = OX1R (human) antagonism | inhibition, % at 6.6 µM | AID 485270 | O43613 | actives 1.8% (n = 330,000) | OX1R-expressing cells, FRET antagonist read-out; in the data active means inhibition mostly above about 38%, no sharp cut-off; inactive means mostly below about 40%;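 further: 0% = agonist challenge alone and 100% = reference antagonist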
Target sequence (O43613 whole entry, looked up): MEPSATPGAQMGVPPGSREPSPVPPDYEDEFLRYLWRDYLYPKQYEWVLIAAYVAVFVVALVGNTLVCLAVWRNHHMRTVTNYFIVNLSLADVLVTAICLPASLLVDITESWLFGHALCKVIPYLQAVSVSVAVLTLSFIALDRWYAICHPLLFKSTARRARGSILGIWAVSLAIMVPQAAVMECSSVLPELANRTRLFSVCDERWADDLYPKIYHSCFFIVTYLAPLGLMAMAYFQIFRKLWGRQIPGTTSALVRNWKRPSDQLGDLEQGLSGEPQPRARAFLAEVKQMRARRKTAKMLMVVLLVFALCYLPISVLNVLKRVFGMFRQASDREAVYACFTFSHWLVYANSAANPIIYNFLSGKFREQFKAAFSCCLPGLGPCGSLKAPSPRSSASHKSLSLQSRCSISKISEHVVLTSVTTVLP
TAAR1 ag = human TAAR1 agonism | activation, % at 3 µM | CHO RD-HGA16 TAAR1, Fluo-8 calcium fluorescence; vehicle wells 0%, saturating PEA agonist 100% | Q96RJ0 | actives 0.99% (n = 360,000) | AID 624467;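 active means activation above the mean activation of all test compounds in the run plus 3 SD, cut at about 38% in these data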
Target sequence (Q96RJ0 whole entry, looked up): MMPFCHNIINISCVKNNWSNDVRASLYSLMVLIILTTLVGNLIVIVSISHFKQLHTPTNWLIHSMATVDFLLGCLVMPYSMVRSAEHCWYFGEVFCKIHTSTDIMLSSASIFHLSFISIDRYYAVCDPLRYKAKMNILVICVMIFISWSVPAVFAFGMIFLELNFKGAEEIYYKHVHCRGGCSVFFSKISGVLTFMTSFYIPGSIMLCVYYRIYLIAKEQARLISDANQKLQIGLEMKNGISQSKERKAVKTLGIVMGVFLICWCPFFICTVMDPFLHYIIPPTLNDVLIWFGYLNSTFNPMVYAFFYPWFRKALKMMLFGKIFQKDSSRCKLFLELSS
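Test system: RD-HGA16 (CHO) cells co-expressing Gα16 and hTAAR1; dosing: one-point dosing at 3 µM (nominal); timing: 17-24 h seeding, 75 min 37 °C dye, 30 min RT; signal: kinetic Fluo-8 calcium fluorescence; read-out basis: % activation relative to PEA EC100 response; controls: DMSO and PEA EC100; replicates: n 1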
TAAR1 antagonist = human TAAR1 antagonism | Q96RJ0 | CHO RD-HGA16 TAAR1, Fluo-8 calcium fluorescence, antagonist | inhibition, % at 3 µM | actives 1.5% (n = 360,000);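 active means inhibition above a per-plate cutoff, the mean inhibition of test compounds on that plate plus 3 SD, cut at about 49% in these data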;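 further: 0% = DMSO plus EC80 beta-PEA response and 100% = DMSO alone without agonist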
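Material: RD-HGA16 CHO cells with stable hTAAR1 and Gα16; Dosing: single nominal final test compound concentration of 3 µM; Schedule: seeding 17-24 h prior, 75-min 37 °C, 30-min RT dye loading; Detection: kinetic Fluo-8 calcium fluorescence measurement; Measure: % inhibition from peak post-agonist over basal fluorescence ratio; Benchmarks: vehicle and agonist controls.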
OX1R antag-2 = blocks the human orexin 1 receptor; O43613; CHO/OX1R cells, Fluo-8 calcium fluorescence, orexin A; inhibition, % at 5 µM; actives 0.43% (n = 330,000);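 active means inhibition above its plate's threshold, mean inhibition of all tested compounds on the plate plus 3 SD, cut at about 37% in these data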;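 further: 0% = orexin A challenge wells and 100% = SB-334867-A antagonist wells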
CHO parental Ca = signal in parental CHO cells, OX1R antagonist counter-screen | actives 0.63% (n = 330,000) | parental CHO-K1, ATP-induced calcium, Fluo-8 fluorescence | inhibition, % at 5.6 µM;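 active means inhibition above that plate's mean sample inhibition plus 3 SD, cut at about 26% in these data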;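 further: 0% = ATP-challenged DMSO wells and 100% = DMSO wells without ATP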
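Assay system – parental CHO cells · Reagent – ATP stimulus · Detection – intracellular calcium via Fluo-8 no-wash fluorescent dye · Evaluation – percent inhibition of ATP-evoked calcium rise, normalized to controls · Controls – ATP wells versus no-ATP DMSO wells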
TAAR1 ag confirm = confirmation of human TAAR1 agonists. shares compounds with TAAR1 ag. CHO RD-HGA16 TAAR1, Fluo-8 calcium fluorescence; scaled: DMSO 0%, maximal phenethylamine 100%. activation, % at 3 µM. actives 82% (n = 2,400). AID 651783;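 active means activation above a cutoff set at the run's mean compound activation plus 3 SD, cut at about 39% in these data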
Ga16 ag counter = counter-screen for TAAR1 agonists: nonselective agonists in parental cells; shares compounds with TAAR1 ag; CHO-Ga16 parental, Fluo-8 calcium fluorescence; normalized to maximal ATP response, DMSO zero; activation, % at 3 µM; actives 50% (n = 2,400);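 active means activation above the run cutoff, the mean activation over all tested wells plus 3 SD, cut at about 12% in these data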;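 further: 0% = DMSO wells and 100% = maximal ATP response on the peak over basal ratio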
TAAR1 desensitize = human TAAR1 agonist that also desensitizes the receptor; CHO RD-HGA16 hTAAR1, Fluo-8 calcium, beta-PEA response inhibition; actives 46% (n = 2,400); shares compounds with TAAR1 ag; inhibition, % at 3 µM; AID 651951;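 active means inhibition above the run cutoff, the mean inhibition of all test compounds plus 3 SD, cut at about 49% in these data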;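 further: beta-PEA stimulus applied at its EC80; loss of beta-PEA calcium signal after compound pretreatment read as receptor desensitization; 0% = DMSO with beta-PEA at EC80 and 100% = DMSO alone without agonist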
Ga16 nonsel ant = nonselective Ga16 antagonist in TAAR1 agonist counter-screen; actives 39% (n = 2,400); CHO-Ga16 ATP-induced calcium, Fluo-8 fluorescence; shares compounds with TAAR1 ag; inhibition, % at 3 µM;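 active means inhibition above the plate's mean compound inhibition plus 3 SD, computed per plate, cut at about 22% in these data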;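 further: 0% = EC80 ATP with DMSO and 100% = DMSO wells without ATP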
* = called active by the depositor; . = no result shown; + = active, no number. In the library only some 3.9% were active in any assay of this set; here they are far more common.

SMILES | OX1R antag-1 | TAAR1 ag | TAAR1 antagonist | OX1R antag-2 | CHO parental Ca | TAAR1 ag confirm | Ga16 ag counter | TAAR1 desensitize | Ga16 nonsel ant
COc1cc2c(=O)[nH]c3cc([N+](=O)[O-])ccc3c2cc1[N+](=O)[O-] | . | 0 | -20 | . | . | . | . | . | .
CN(C)Cc1csc(Nc2ccc(C(=O)c3ccccc3)cc2)n1 | . | 3 | 6 | . | . | . | . | . | .
CCN=C1NC(c2ccc(F)cc2)C(C(=O)OC)=C(C)N1Cc1cccc(C(F)(F)F)c1 (stereo unspecified) | . | 92* | 95* | . | . | 71* | 39* | 76* | 57*
Cc1cccc(OCC(=O)NNC(=O)c2cc3ccccc3oc2=O)c1 | 73* | 64* | 10 | -26 | -19 | 84* | 18* | 36 | 2
Cc1nc2c(-c3ccc(Cl)cc3)cnn2c(N)c1-c1ccc(F)cc1 | 15 | 1 | 7 | -23 | 1 | . | . | . | .
COCC(=O)NC1CCN(C(=O)Nc2ccc(Br)cc2)CC1 | 7 | 8 | -11 | -4 | -2 | . | . | . | .
N#CC1=C(N)Oc2cc(N)ccc2C1c1cccnc1 (stereo unspecified) | 19 | 4 | -15 | -4 | 4 | . | . | . | .
c1ccc(CN(CC2=NCCN2)c2ccccc2)cc1 | 17 | 66* | -3 | -10 | -2 | 92* | 3 | 67* | 12
Cc1ccc(/C=N/NC(=O)c2nnn(-c3nonc3N)c2-c2ccc3c(c2)OCO3)s1 | 43* | 82* | 42 | -5 | -2 | 97* | 61* | 40 | 20
COc1ccc(NS(=O)(=O)c2ccc(-n3nnc4ccccc43)c([N+](=O)[O-])c2)cc1 | 12 | 52* | 32 | -3 | -6 | 72* | 39* | 50* | 40*
O=[N+]([O-])c1ccc(O)c(CNCc2ccccc2)c1 | . | 3 | 5 | . | . | . | . | . | .
Cc1ccc(S(=O)(=O)N2[C@@H](c3cccc(Cl)c3)C(C(=O)OC(C)(C)C)=CC[C@H]2c2ccc(C(C)C)cc2)cc1 | . | 0 | -20 | . | . | . | . | . | .
O=C(Nc1nccs1)c1nc[nH]c1C(=O)N1CCc2ccccc2C1 | 0 | 82* | 82* | -22 | -8 | 103* | 4 | 94* | 8
Cc1c(C(=O)NCc2ccc(C(F)(F)F)cc2)sc(=O)n1Cc1cccc(F)c1 | . | 127* | 100* | . | . | 114* | 77* | 97* | 71*
O=C(COc1ccc(Br)cc1CNCCc1ccccc1)NCc1ccccc1 | -2 | 94* | 69* | -27 | -1 | 89* | 25* | 80* | 43*
Cc1cc(C)c(OCCCCNCc2ccccc2)c(Cl)c1 | 2 | 48* | -8 | -8 | -7 | 48* | 22* | 23 | 24*
CCOC(=O)c1nn(-c2ccc(F)cc2)c(-c2ccccc2)c1C(=O)c1ccccc1 | 30 | 1 | 0 | -11 | -18 | . | . | . | .
CN(C)/C=C1\C=C2C(=O)c3ccccc3N2C1=O | 10 | 413* | 87* | 46* | 50* | + | + | 104* | 94*
CCCCCCCOC(=O)C[N+](C)(C)CCOC1CC2CCC1(C)C2(C)C (stereo unspecified) | . | 56* | 31 | . | . | 74* | 38* | 48 | 35*
O=C(OCCN1C(=O)c2cccc3c(N4CCOCC4)ccc(c23)C1=O)c1ccccc1Cl | 69* | 128* | 105* | 82* | 91* | 93* | 94* | 95* | 86*
COc1ccc(C)cc1Nc1n[n+](-c2ccccc2)c(-c2ccc(OC)c(OC)c2OC)s1 | 11 | 7 | 21 | -21 | -27 | . | . | . | .
COc1ccc(S(=O)(=O)n2nc(OC(=O)c3cccs3)cc2N)cc1 | 44 | 53* | -6 | -12 | -2 | 20 | 5 | 6 | 14
CN(Cc1c(F)cccc1Cl)C(=O)c1cccc(S(=O)(=O)N2CCN(Cc3ccccc3)CC2)c1 | . | 9 | 21 | . | . | . | . | . | .
CN(C)C(=O)c1cccc(-c2cnc3c(NC=O)cc(-c4ccccc4F)cn23)c1 | . | 6 | 0 | . | . | . | . | . | .
O=c1/c(=C/c2ccc(O)c([N+](=O)[O-])c2)sc2nc3ccccc3n12 | . | 4 | 10 | . | . | . | . | . | .
SMILES | OX1R antag-1 | TAAR1 ag | TAAR1 antagonist | OX1R antag-2 | CHO parental Ca | TAAR1 ag confirm | Ga16 ag counter | TAAR1 desensitize | Ga16 nonsel ant
O=C(NNC(=S)Nc1ccc(C(=O)O)c(O)c1)c1ccncc1 | . | 4 | -5 | . | . | . | . | . | .
C[C@@H]1CN(c2ccc(N3CCN(C(=O)OC(C)(C)C)C[C@@H]3C)cc2C#N)CCN1Cc1ccccc1 | . | -1 | 30 | . | . | . | . | . | .
O=C(CN1C(=O)c2cccc([N+](=O)[O-])c2C1=O)NCc1ccccc1 | 19 | 1 | -6 | -16 | -12 | . | . | . | .
CCCCN(C)C(=O)c1ccc(Nc2nc(C(N)Cc3ccc(C(F)(F)F)cc3)cs2)nc1 (stereo unspecified) | . | 8 | -9 | . | . | . | . | . | .
c1ccc(COc2ccc(OCCCNC3CCCC3)cc2)cc1 | 14 | 53* | 3 | -18 | 2 | 79* | 24* | 49* | 20
BrC(=C\c1ccccc1)/C=N/n1cnnc1 | . | 98* | 18 | . | . | 38* | 37* | 18 | 19
Cc1ccc(N=Nc2ccc(O)c3ncccc23)cc1 | 21 | 63* | 82* | 44 | 59* | 5 | 4 | 48 | 51*
CC1CCc2sc(C(=O)OCC(=O)NCc3ccccc3)cc2C1 (stereo unspecified) | 11 | 43* | 39 | -29 | 1 | -1 | 0 | 0 | 8
CCc1nc2ccc(C(=O)N(C)Cc3ccco3)cn2c1N(CC)C(=O)NCCc1ccccc1 | . | -1 | -7 | . | . | . | . | . | .
OCCNc1nc(Nc2ccc(O)cc2)nc2ccccc12 | 6 | 88* | 59* | -8 | 7 | 97* | 0 | 95* | -6
CS(=O)(=O)Nc1ccccc1C(=O)NCc1ccccc1Cl | 12 | 1 | -7 | 13 | 9 | . | . | . | .
COc1cccc(Nc2nc(C(N)C3CCCCC3)cs2)n1 (stereo unspecified) | . | 53* | 15 | . | . | 47* | 18* | 28 | 23*
CCCCOc1ccc(C(=O)NC)cc1 | 9 | -3 | 8 | -16 | -2 | . | . | . | .
